GPR7 antagonist = human neuropeptides B/W receptor 1 antagonism; AID 1861; 1.1% of 290,000 active; inhibition, % at 4.4 µM; GPR7-expressing cells, fluorescence antagonist assay; P48145; in the data active = inhibition above about 16%, passing the limit was not always enough;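 also: cells stimulated with the agonist NPW; 0% = agonist with vehicle and 100% = vehicle without agonist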
Target sequence (P48145 whole entry, looked up): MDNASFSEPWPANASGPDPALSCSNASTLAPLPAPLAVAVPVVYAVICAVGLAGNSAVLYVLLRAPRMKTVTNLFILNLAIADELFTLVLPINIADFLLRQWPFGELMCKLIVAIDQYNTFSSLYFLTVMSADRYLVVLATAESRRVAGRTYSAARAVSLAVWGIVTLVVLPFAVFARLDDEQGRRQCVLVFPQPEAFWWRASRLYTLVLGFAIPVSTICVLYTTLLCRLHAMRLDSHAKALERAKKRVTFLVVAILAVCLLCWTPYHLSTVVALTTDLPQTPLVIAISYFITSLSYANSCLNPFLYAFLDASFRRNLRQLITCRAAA
OX1R antag-1 = antagonists of human orexin 1 receptor (OX1R) | O43613 | inhibition, % at 6.6 µM | 1.8% of 330,000 active | OX1R-expressing cells, FRET antagonist read-out; in the data active = inhibition mostly above about 38%, no sharp cut-off; inactive = mostly below about 40%;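 also: 0% = agonist challenge alone and 100% = reference antagonist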
CHO parental Ca = signal in parental CHO cells, OX1R antagonist counter-screen. inhibition, % at 5.6 µM. parental CHO-K1, ATP-induced calcium, Fluo-8 fluorescence. AID 463079. 0.63% of 330,000 active;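 active = inhibition above that plate's mean sample inhibition plus 3 SD, cut at about 26% in these data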;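 also: 0% = ATP-challenged DMSO wells and 100% = DMSO wells without ATP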
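material = parental CHO cells | also added = ATP as calcium-mobilizing challenge | dosing = single point at 5.6 µM | detection = intracellular calcium via Fluo-8 no-wash fluorescent dye | read-out = % inhibition | benchmarks = low control ATP plus DMSO, high control DMSO only | repeats = one well per compound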
OX1R antag-2 = antagonists of human orexin 1 receptor; CHO/OX1R cells, Fluo-8 calcium fluorescence, orexin A; O43613; 0.43% of 330,000 active; AID 434989; inhibition, % at 5 µM;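 active = inhibition above its plate's threshold, mean inhibition of all tested compounds on the plate plus 3 SD, cut at about 37% in these data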;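 also: 0% = orexin A challenge wells and 100% = SB-334867-A antagonist wells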
TAAR1 agonist = human TAAR1 agonism; Q96RJ0; CHO RD-HGA16 TAAR1, Fluo-8 calcium fluorescence; vehicle wells 0%, saturating PEA agonist 100%; activation, % at 3 µM; 0.99% of 360,000 active; AID 624467;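 active = activation above the mean activation of all test compounds in the run plus 3 SD, cut at about 38% in these data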
Target sequence (Q96RJ0 whole entry, looked up): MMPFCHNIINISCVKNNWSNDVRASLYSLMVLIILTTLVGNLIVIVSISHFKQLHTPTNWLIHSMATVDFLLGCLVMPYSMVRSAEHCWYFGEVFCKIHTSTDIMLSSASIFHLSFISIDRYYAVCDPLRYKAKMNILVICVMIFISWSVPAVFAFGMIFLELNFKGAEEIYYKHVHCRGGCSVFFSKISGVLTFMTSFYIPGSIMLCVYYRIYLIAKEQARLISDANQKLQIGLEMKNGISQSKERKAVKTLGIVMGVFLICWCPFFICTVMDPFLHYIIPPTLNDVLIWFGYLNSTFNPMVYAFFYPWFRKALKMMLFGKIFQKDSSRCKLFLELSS
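System: CHO-derived RD-HGA16 cells with stable Gα16 and human TAAR1 / Times: 17-24 h plating, Fluo-8 75 min 37 °C, 30 min RT / Technique: calcium-sensitive Fluo-8 signal, excitation 470-495, emission 515-575 nm / Measure: % activation relative to PEA EC100 response / Benchmarks: DMSO and PEA EC100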
TAAR1 antag = antagonists of human TAAR1; Q96RJ0; CHO RD-HGA16 TAAR1, Fluo-8 calcium fluorescence, antagonist; inhibition, % at 3 µM; 1.5% of 360,000 active; AID 624466;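 active = inhibition above a per-plate cutoff, the mean inhibition of test compounds on that plate plus 3 SD, cut at about 49% in these data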;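 also: 0% = DMSO plus EC80 beta-PEA response and 100% = DMSO alone without agonist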
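Test system: RD-HGA16 CHO cells with stable hTAAR1 and Gα16 / Probe or stimulus: EC80 β-phenethylamine stimulus / Times: seeding 17-24 h prior, 75-min 37 °C, 30-min RT dye loading / Detection: Fluo-8 calcium-sensitive fluorescence / Read-out basis: % inhibition scaled between DMSO and EC80 PEA controls / Repeats: singlicate, one well per test compound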
OX1R HTRF conf = OX1R (human) antagonism, HTRF confirmed; inhibition, % at 6.6 µM; AID 492964; OX1R-expressing cells, HTRF antagonist assay; shares compounds with OX1R antag-1; 49% of 1,800 active; in the data active = inhibition above about 55%;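 also: CHO cells expressing OX1R stimulated with orexin A at about EC80; 0% = agonist challenge alone and 100% = reference antagonist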
CHO-K1 HTRF cnt = signal in parental CHO-K1 cells, OX1R antagonist counter-screen | shares compounds with OX1R antag-1 | HTRF counterscreen | 48% of 1,800 active | inhibition, % at 6.6 µM; in the data active = inhibition above about 17%;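 also: 0% = agonist challenge with vehicle and 100% = vehicle alone without agonist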
* marks the source's active call; other numbers are inactive results. Rows were chosen to be rich in hits. Some 4.6% of all compounds tested hit in one or more screens of this group.

For COCCNC(=O)CN(C(=O)c1ccc(N2CCCC2)nc1)c1ccc(F)c(Cl)c1 the results were GPR7 antagonist -8, TAAR1 agonist 3 and TAAR1 antag 4.
`COc1ccc(-c2cc(C(F)F)n3ncc(C(=O)N4CCc5ccccc54)c3n2)cc1` gave GPR7 antagonist -8, OX1R antag-1 10, CHO parental Ca -17, OX1R antag-2 -37, TAAR1 agonist 2 and TAAR1 antag -19.
Screening COc1cc(C(=O)N2CCCN(c3nc4cc(C)ccc4cc3C#N)CC2)cc(OC)c1OC returned OX1R antag-1 80*, CHO parental Ca -30, OX1R antag-2 24, TAAR1 agonist 8, TAAR1 antag 4, OX1R HTRF conf 86* and CHO-K1 HTRF cnt 5.
Screening CNC(=O)COC(=O)CNC(=O)c1cc(Cl)cc([N+](=O)[O-])c1 returned GPR7 antagonist -12, OX1R antag-1 89*, CHO parental Ca 2, OX1R antag-2 3, TAAR1 agonist 12, TAAR1 antag 0, OX1R HTRF conf 38 and CHO-K1 HTRF cnt 49*.
Cc1cc(C)n2nc(C(=O)OCC(=O)Nc3ccc(C)c(S(=O)(=O)N4CCOCC4)c3)nc2n1 was read as OX1R antag-1 5, CHO parental Ca -5, OX1R antag-2 0, TAAR1 agonist 5 and TAAR1 antag -8.
For CC(C)CC(=O)NC(=S)Nc1ccc(S(=O)(=O)NC(C)(C)C)cc1 the results were GPR7 antagonist -6, OX1R antag-1 26, CHO parental Ca -6, OX1R antag-2 7, TAAR1 agonist 10 and TAAR1 antag 13.
Cn1c(=O)n(C)c2cc(/C=C3/SC(=O)N(CC(=O)N4CCOCC4)C3=O)ccc21 was read as GPR7 antagonist -3, OX1R antag-1 83*, CHO parental Ca -4, OX1R antag-2 -6, TAAR1 agonist 0, TAAR1 antag -2, OX1R HTRF conf 53 and CHO-K1 HTRF cnt 54*.
`NC(=O)[C@H]1CC2(CC(c3cccc(NC(=O)[C@H]4CCC(=O)N4)c3)=NO2)CN1C(=O)c1cc([N+](=O)[O-])cc([N+](=O)[O-])c1` (stereo partly drawn) gave OX1R antag-1 91*, CHO parental Ca -5, OX1R antag-2 -8, TAAR1 agonist 5, TAAR1 antag 6, OX1R HTRF conf 36 and CHO-K1 HTRF cnt 57*.
`NC(=O)CSc1ncc(-c2ccc([N+](=O)[O-])cc2)[nH]1` gave GPR7 antagonist -21, OX1R antag-1 80*, CHO parental Ca -2, OX1R antag-2 -9, TAAR1 agonist 2, TAAR1 antag -8, OX1R HTRF conf 40 and CHO-K1 HTRF cnt 33*.
`COc1ccc(Br)c(C(=O)N2CCN(S(=O)(=O)c3cccs3)CC2)c1` gave GPR7 antagonist -9, OX1R antag-1 136*, CHO parental Ca -6, OX1R antag-2 -17, TAAR1 agonist 0, TAAR1 antag -7, OX1R HTRF conf 18 and CHO-K1 HTRF cnt 4.
NC(=O)c1ccsc1NC(=O)c1ccc2c(c1)CCCC2 was read as GPR7 antagonist -6, OX1R antag-1 79*, CHO parental Ca -4, OX1R antag-2 -11, TAAR1 agonist -1, TAAR1 antag 24, OX1R HTRF conf 66* and CHO-K1 HTRF cnt 2.
`O=C(CCC(=O)NNC(=O)c1ccc([N+](=O)[O-])cc1)NCc1ccccc1` gave GPR7 antagonist -3, OX1R antag-1 91*, CHO parental Ca -12, OX1R antag-2 -18, TAAR1 agonist 10, TAAR1 antag 4, OX1R HTRF conf 33 and CHO-K1 HTRF cnt 39*.
Screening CC1(C)ON=C(c2cccc(F)c2)NC1=O returned TAAR1 agonist -1 and TAAR1 antag -9.
Screening Cc1cc(=O)[nH]c(SCC(=O)Nc2ccc(F)cc2)c1C#N returned GPR7 antagonist -4, OX1R antag-1 29, CHO parental Ca -6, OX1R antag-2 -12, TAAR1 agonist 11 and TAAR1 antag 5.
For O=C(NNC(=O)c1ccc([N+](=O)[O-])cc1Cl)c1ccncc1 the results were GPR7 antagonist -1, OX1R antag-1 103*, CHO parental Ca -6, OX1R antag-2 -11, TAAR1 agonist 0, TAAR1 antag -10, OX1R HTRF conf 39 and CHO-K1 HTRF cnt 44*.
`Cn1nc(-c2ccccn2)nc2c(=O)n(C)c(=O)nc1-2` gave GPR7 antagonist -29, OX1R antag-1 active, CHO parental Ca -13, OX1R antag-2 -1, TAAR1 agonist 7, TAAR1 antag -14, OX1R HTRF conf 91* and CHO-K1 HTRF cnt 98*.
`Cc1c(C)c2ccc(OC(C)C(=O)NCc3ccccn3)cc2oc1=O` (stereo not drawn) gave GPR7 antagonist 0, OX1R antag-1 11, CHO parental Ca -13, OX1R antag-2 -9, TAAR1 agonist 1 and TAAR1 antag 5.
Screening CCCN1CCCCC(NC(=O)c2c(F)cccc2F)C1=O (stereo not drawn) returned TAAR1 agonist 4 and TAAR1 antag -1.
`COc1ccc(-c2cc(C(F)(F)F)n3ncc(C(=O)O)c3n2)cc1OC` gave GPR7 antagonist -1, OX1R antag-1 82*, CHO parental Ca -3, OX1R antag-2 14, TAAR1 agonist 11, TAAR1 antag -3, OX1R HTRF conf 32 and CHO-K1 HTRF cnt 55*.
For Cc1ccc(N=Nc2c(=O)[nH]n3c(C)cc(C)nc23)cc1 the results were GPR7 antagonist -6, OX1R antag-1 174*, CHO parental Ca -14, OX1R antag-2 -25, TAAR1 agonist 1, TAAR1 antag 11, OX1R HTRF conf 48 and CHO-K1 HTRF cnt 80*.
Screening COc1ccccc1C(=O)NC(=O)COC(=O)c1nc(Cl)ccc1Cl returned OX1R antag-1 7, CHO parental Ca -7, OX1R antag-2 2, TAAR1 agonist 5 and TAAR1 antag -2.
For Cc1ccccc1-c1ccc2c(c1)[C@@H]1C[C@H]3[C@@H](CN1CC2)[C@H](C)OC(c1ccccc1)N3C (stereo partly drawn) the results were TAAR1 agonist 3 and TAAR1 antag -17.
`CCOC(=O)Nc1nn(-c2ccc(C)cc2)c(=O)c(C#N)c1C` gave GPR7 antagonist -9, OX1R antag-1 120*, CHO parental Ca -5, OX1R antag-2 4, TAAR1 agonist 2, TAAR1 antag -24, OX1R HTRF conf 58* and CHO-K1 HTRF cnt 61*.
Screening CN(C)CCCN(C(=O)CCOc1ccccc1)c1nc2c(F)cccc2s1 returned GPR7 antagonist -5, TAAR1 agonist 4 and TAAR1 antag -5.

Screens: PubChem, The Scripps Research Institute Molecular Screening Center
